Test results: ChEMBL document CHEMBL1141651, “Discovery of a potent, selective, and orally active proteasome inhibitor for the treatment of cancer” (J Med Chem, 2008)
Activity calls are given as the source filed them. The calls are words filed in the database; no cut-off is given here.

Experiments:
[1] = Inhibition of chymotrypsin-like activity of human erythrocyte 20S proteasome
How it was run: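 Isolated 20S proteasome purified from human erythrocytes was tested in a fluorimetric kinetic assay of chymotrypsin-like activity. Potency is reported as IC50.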

[2] = Inhibition of chymotrypsin-like activity of human 20S proteasome in Molt4 cells; format: cell-based; conditions: molt-4
How it was run: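 Intact human leukemia Molt-4 cells were given the cell-permeable fluorogenic chymotrypsin-like substrate MeOSuc-FLF-AFC, so the read-out also reflects inhibitor cell permeability. Potency is reported as EC50.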

[3] = Inhibition of bovine alpha chymotrypsin; design: species or system Bos taurus
A2780 = experiment: Cytotoxicity against human A2780 cells; format: functional, cell-based
How it was run: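 Antiproliferative activity was measured in A2780 ovarian carcinoma cells with a standard colorimetric assay of cell proliferation and viability. Results are expressed as IC50.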

[4] = AUC (0 to infinity) in CD1 mouse at 0.8 mg/kg, iv; format: ADME, organism-based; design: time infinity, dose 0.8 mg/kg, route intravenous; conditions: plasma
How it was run: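 CD-1 mice received a single dose by the iv or oral route. AUC from 0 to infinity was reported with terminal half-life, Vss, clearance and absolute oral bioavailability.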

[5] = target: Dipeptidyl peptidase 1 (Bos taurus) (UniProt Q3ZCJ8); experiment: Inhibition of bovine cathepsin C at 10 uM
Sequence of Dipeptidyl peptidase 1 (Bos taurus) (Q3ZCJ8 25-134 limits assumed): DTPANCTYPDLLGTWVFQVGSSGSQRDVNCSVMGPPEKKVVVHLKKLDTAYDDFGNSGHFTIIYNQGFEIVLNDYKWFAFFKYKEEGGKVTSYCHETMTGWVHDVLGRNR
Sequence of Dipeptidyl peptidase 1 (Bos taurus) (Q3ZCJ8 231-394 limits assumed): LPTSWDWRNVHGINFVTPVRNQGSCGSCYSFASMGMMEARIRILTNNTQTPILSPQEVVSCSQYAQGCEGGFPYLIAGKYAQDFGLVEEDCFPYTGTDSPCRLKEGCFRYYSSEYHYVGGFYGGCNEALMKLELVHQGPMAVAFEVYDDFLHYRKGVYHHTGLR
Sequence of Dipeptidyl peptidase 1 (Bos taurus) (Q3ZCJ8 395-463 limits assumed): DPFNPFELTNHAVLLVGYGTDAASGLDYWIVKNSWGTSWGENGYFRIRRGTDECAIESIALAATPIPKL

[6] = target: Neutrophil elastase (Homo sapiens) (UniProt P08246); experiment: Inhibition of human neutrophil elastase 2 at 10 uM
Sequence of Neutrophil elastase (Homo sapiens) (P08246 whole entry): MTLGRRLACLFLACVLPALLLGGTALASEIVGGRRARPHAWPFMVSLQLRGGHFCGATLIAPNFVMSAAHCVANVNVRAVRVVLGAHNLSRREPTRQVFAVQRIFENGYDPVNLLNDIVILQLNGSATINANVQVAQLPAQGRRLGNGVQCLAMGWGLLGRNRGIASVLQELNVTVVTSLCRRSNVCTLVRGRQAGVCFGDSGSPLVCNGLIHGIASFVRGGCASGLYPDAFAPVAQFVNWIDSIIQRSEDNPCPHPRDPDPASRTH

[7] = Inhibition of human chymotrypsin
How it was run: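 Cross-reactivity was tested against human pancreas α-chymotrypsin using a fluorogenic specific substrate. Results are expressed as IC50.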

Homo sapiens [8] = species on record: Homo sapiens; experiment: Inhibition of human tryptase at 10 uM
[9] = Metabolic stability in mouse liver microsomes; format: ADME, Microsome
Renin (Homo sapiens) = Renin (Homo sapiens) (UniProt P00797); experiment: Inhibition of human renin at 10 uM
[10] = Protein binding in rat plasma; format: ADME, cell-free; conditions: read-out: PPB (converted)
Sus scrofa [11] = species on record: Sus scrofa; experiment: Inhibition of pig pepsin at 10 uM
[12] = target: Matrilysin (Homo sapiens) (UniProt P09237); experiment: Inhibition of human MMP7 at 10 uM
Sequence of Matrilysin (Homo sapiens) (P09237 whole entry): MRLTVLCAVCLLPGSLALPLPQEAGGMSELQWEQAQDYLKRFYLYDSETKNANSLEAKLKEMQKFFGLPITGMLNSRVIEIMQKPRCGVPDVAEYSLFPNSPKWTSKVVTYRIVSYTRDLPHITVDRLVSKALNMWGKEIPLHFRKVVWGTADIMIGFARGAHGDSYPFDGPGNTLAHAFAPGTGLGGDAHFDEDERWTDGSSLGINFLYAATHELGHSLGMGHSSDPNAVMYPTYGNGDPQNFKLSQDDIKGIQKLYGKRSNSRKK

[13] = target: Prothrombin (Homo sapiens) (UniProt P00734); experiment: Inhibition of human thrombin at 10 uM
[14] = target: Interstitial collagenase (Homo sapiens) (UniProt P03956); experiment: Inhibition of human MMP1 at 10 uM
Sequence of Interstitial collagenase (Homo sapiens) (P03956 whole entry): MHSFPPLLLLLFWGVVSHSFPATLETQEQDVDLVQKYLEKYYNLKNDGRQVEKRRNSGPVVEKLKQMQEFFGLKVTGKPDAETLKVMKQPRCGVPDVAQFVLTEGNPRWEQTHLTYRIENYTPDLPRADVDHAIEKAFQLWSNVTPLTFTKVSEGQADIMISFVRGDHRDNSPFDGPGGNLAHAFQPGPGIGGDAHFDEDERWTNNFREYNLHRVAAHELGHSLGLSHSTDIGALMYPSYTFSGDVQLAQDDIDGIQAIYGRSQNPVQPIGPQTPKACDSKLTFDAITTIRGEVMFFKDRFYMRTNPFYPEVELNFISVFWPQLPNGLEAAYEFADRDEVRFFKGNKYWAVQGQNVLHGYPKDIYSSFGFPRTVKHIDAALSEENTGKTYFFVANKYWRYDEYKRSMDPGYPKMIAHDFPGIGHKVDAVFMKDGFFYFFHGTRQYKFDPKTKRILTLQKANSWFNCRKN

[15] = target: Cathepsin Z (Homo sapiens) (UniProt Q9UBR2); experiment: Inhibition of human cathepsin Z at 10 uM
Caspase-7 (Homo sapiens) = Caspase-7 (Homo sapiens) (UniProt P55210); experiment: Inhibition of human caspase 7 at 10 uM
[16] = target: Plasma kallikrein (Homo sapiens) (UniProt P03952); experiment: Inhibition of human plasma kallikrein at 10 uM
Sus scrofa [17] = species on record: Sus scrofa; experiment: Inhibition of pig pancreatic elastase 1 at 10 uM
Caspase-2 (Homo sapiens) = Caspase-2 (Homo sapiens) (UniProt P42575); experiment: Inhibition of human caspase 2 at 10 uM
Homo sapiens [18] = species on record: Homo sapiens; experiment: Inhibition of human chymotrypsin at 10 uM
Caspase-1 (Homo sapiens) = Caspase-1 (Homo sapiens) (UniProt P29466); experiment: Inhibition of human caspase 1 at 10 uM
[19] = target: Stromelysin-1 (Homo sapiens) (UniProt P08254); experiment: Inhibition of human MMP3 at 10 uM
Sequence of Stromelysin-1 (Homo sapiens) (P08254 100-477 limits assumed): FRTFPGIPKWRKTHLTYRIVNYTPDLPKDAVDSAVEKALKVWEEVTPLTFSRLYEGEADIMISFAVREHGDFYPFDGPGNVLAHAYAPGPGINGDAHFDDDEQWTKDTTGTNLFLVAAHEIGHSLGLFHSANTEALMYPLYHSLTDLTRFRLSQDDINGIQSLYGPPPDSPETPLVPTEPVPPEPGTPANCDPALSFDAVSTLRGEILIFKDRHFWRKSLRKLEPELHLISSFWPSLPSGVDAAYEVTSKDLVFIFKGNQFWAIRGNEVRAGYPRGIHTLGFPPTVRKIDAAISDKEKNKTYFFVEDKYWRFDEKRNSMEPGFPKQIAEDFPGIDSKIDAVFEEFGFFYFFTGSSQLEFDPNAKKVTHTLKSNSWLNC

[20] = target: Disintegrin and metalloproteinase domain-containing protein 17 (Homo sapiens) (UniProt P78536); experiment: Inhibition of human TACE at 10 uM
Sequence of Disintegrin and metalloproteinase domain-containing protein 17 (Homo sapiens) (P78536 whole entry, the tested form may be a part): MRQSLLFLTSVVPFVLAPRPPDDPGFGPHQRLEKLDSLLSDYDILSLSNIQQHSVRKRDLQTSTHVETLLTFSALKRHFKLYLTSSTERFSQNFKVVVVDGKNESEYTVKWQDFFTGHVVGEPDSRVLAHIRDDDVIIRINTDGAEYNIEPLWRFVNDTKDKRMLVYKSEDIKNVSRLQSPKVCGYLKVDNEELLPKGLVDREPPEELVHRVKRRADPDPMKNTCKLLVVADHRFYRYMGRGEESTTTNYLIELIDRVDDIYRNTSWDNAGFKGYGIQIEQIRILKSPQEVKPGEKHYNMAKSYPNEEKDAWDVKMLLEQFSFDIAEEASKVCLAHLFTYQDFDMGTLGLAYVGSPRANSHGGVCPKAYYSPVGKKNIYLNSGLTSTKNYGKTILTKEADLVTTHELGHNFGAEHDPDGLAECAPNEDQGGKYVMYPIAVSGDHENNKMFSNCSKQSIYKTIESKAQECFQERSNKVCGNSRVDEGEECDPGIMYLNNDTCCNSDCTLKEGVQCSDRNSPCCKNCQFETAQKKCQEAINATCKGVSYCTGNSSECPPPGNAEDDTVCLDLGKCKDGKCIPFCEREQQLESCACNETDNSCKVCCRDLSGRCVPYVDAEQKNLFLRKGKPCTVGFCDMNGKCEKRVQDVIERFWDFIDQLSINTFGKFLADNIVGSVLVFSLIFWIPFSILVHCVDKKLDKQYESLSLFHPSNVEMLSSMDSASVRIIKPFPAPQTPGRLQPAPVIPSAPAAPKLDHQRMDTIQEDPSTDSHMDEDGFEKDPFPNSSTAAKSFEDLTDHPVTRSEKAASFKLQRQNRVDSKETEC

Cathepsin G = Cathepsin G (Homo sapiens, UniProt P08311); experiment: Inhibition of human cathepsin G
[21] = target: Dipeptidyl peptidase 4 (Homo sapiens) (UniProt P27487); experiment: Inhibition of human DPP4 at 10 uM
[22] = AUC (0 to infinity) in CD1 mouse at 4 mg/kg, po; format: ADME, organism-based; design: time infinity, dose 4 mg/kg, route oral; conditions: plasma
[23] = Half life in CD1 mouse at 4 mg/kg, po; format: ADME, organism-based; design: dose 4 mg/kg, route oral; conditions: in vivo
How it was run: (§1)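 Female Sprague–Dawley rats and CD-1 mice each received a single iv or oral (po) dose. Terminal half-life and systemic clearance were estimated from plasma exposure over time, alongside AUC0→∞, Vss and absolute oral bioavailability.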

[24] = target: Neprilysin (Homo sapiens) (UniProt P08473); experiment: Inhibition of human NEP at 10 uM
[25] = Volume of distribution at steady state in CD1 mouse at 0.8 mg/kg, iv; format: ADME, organism-based; design: dose 0.8 mg/kg, route intravenous; conditions: in vivo, read-out: Vdss
How it was run: (§2)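 Single-dose pharmacokinetics after iv or oral administration in female Sprague–Dawley rats and in CD-1 mice; plasma exposure (AUC0–∞) used to derive steady-state volume of distribution, clearance, terminal half-life and absolute oral bioavailability.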

[26] = target: Neutrophil collagenase (Homo sapiens) (UniProt P22894); experiment: Inhibition of human MMP8 at 10 uM
Sequence of Neutrophil collagenase (Homo sapiens) (P22894 101-467 limits assumed): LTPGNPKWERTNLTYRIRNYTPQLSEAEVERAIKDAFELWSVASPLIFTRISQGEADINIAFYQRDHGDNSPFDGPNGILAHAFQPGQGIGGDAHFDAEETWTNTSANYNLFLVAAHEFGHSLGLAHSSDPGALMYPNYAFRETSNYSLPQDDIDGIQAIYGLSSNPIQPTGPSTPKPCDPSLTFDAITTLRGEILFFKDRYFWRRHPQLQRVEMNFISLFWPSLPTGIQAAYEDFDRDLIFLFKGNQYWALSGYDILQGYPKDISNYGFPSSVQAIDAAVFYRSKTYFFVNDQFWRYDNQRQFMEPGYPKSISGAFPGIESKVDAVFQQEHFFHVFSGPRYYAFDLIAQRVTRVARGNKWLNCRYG

Trypsin (Homo sapiens) = Trypsin (Homo sapiens) (UniProt P07477+P07478+P35030); experiment: Inhibition of human trypsin at 10 uM; format: protein assay
[27] = target: Cathepsin G (Homo sapiens) (UniProt P08311); experiment: Inhibition of human cathepsin G at 10 uM
[28] = Metabolic stability in human liver microsomes; format: ADME, Microsome
[29] = target: Pro-cathepsin H (Homo sapiens) (UniProt P09668); experiment: Inhibition of human cathepsin H at 10 uM
Sequence of Pro-cathepsin H (Homo sapiens) (P09668 116-335 limits assumed, other chains not shown): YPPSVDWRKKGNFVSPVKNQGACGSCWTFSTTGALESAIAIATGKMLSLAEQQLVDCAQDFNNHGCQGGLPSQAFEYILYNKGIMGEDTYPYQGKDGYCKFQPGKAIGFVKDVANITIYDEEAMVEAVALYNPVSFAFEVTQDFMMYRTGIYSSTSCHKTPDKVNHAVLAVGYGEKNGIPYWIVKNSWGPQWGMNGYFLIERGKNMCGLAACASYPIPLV

[30] = Protein binding in mouse plasma; format: ADME, cell-free; conditions: read-out: PPB (converted)
Mus musculus = experiment: Inhibition of 20S proteasome beta5beta1 subunit binding in human RPMI 8226 cells xenografted mouse; format: functional, organism-based
[31] = Protein binding in dog plasma; format: ADME, cell-free, Canis lupus familiaris; conditions: read-out: PPB (converted)
[32] = Metabolic stability in dog liver microsomes; format: ADME, Canis lupus familiaris, Microsome
[33] = target: Procathepsin L (Homo sapiens) (UniProt P07711); experiment: Inhibition of human cathepsin L at 10 uM
[34] = target: Cathepsin E (Homo sapiens) (UniProt P14091); experiment: Inhibition of human cathepsin E at 10 uM
Sequence of Cathepsin E (Homo sapiens) (P14091 whole entry): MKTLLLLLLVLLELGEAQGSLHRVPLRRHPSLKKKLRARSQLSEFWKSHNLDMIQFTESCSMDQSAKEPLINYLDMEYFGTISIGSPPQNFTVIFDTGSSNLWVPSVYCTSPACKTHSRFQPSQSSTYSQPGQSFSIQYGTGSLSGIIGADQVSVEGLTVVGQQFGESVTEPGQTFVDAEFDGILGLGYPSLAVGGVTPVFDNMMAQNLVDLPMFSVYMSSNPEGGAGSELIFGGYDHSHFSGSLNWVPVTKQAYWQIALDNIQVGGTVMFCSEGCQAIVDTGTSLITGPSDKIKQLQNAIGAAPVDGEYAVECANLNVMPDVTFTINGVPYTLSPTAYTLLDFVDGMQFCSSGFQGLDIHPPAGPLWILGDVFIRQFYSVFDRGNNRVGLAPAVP

[35] = Clearance in CD1 mouse at 0.8 mg/kg, iv; format: ADME, organism-based; design: dose 0.8 mg/kg, route intravenous; conditions: in vivo; how it was run: as §1
Chymase (Homo sapiens) = Chymase (Homo sapiens) (UniProt P23946); experiment: Inhibition of human chymase at 10 uM
[36] = target: 72 kDa type IV collagenase (Homo sapiens) (UniProt P08253); experiment: Inhibition of human MMP2 at 10 uM
[37] = Half life in CD1 mouse at 0.8 mg/kg, iv; format: ADME, organism-based; design: dose 0.8 mg/kg, route intravenous; conditions: in vivo; how it was run: as §1
Chymase = Chymase (Homo sapiens, UniProt P23946); experiment: Inhibition of human chymase
[38] = target: Macrophage metalloelastase (Homo sapiens) (UniProt P39900); experiment: Inhibition of human MMP12 at 10 uM
[39] = target: Endothelin-converting enzyme 1 (Homo sapiens) (UniProt P42892); experiment: Inhibition of human ECE1 at 10 uM
[40] = Oral bioavailability in CD1 mouse at 4 mg/kg; format: ADME, organism-based; conditions: in vivo; how it was run: as §2
Caspase-9 (Homo sapiens) = Caspase-9 (Homo sapiens) (UniProt P55211); experiment: Inhibition of human caspase 9 at 10 uM
Caspase-8 (Homo sapiens) = Caspase-8 (Homo sapiens) (UniProt Q14790); experiment: Inhibition of human caspase 8 at 10 uM
[41] = Metabolic stability in rat liver microsomes; format: ADME, Microsome
[42] = Inhibition of bacterial prolyl oligopeptidase at 10 uM
[43] = target: Calpain-1 catalytic subunit (Homo sapiens) (UniProt P07384); experiment: Inhibition of human calpain 1 at 10 uM
Caspase-3 (Homo sapiens) = Caspase-3 (Homo sapiens) (UniProt P42574); experiment: Inhibition of human caspase 3 at 10 uM
Sequence of Caspase-3 (Homo sapiens) (P42574 29-175 limits assumed): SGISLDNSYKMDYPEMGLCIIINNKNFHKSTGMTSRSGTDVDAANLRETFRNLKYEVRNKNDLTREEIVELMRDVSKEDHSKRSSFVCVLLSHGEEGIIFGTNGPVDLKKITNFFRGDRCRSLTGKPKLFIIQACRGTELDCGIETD
Sequence of Caspase-3 (Homo sapiens) (P42574 176-277 limits assumed): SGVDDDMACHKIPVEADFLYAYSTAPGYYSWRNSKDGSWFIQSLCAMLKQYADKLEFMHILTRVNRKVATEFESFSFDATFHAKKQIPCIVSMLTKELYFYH

[44] = target: Coagulation factor X (Homo sapiens) (UniProt P00742); experiment: Inhibition of human factor 10a at 10 uM
[45] = target: Tissue-type plasminogen activator (Homo sapiens) (UniProt P00750); experiment: Inhibition of human TPA at 10 uM
[46] = target: Plasminogen (Homo sapiens) (UniProt P00747); experiment: Inhibition of human plasmin at 10 uM
[47] = target: Coagulation factor VII (Homo sapiens) (UniProt P08709); experiment: Inhibition of human factor 7a at 10 uM
Sequence of Coagulation factor VII (Homo sapiens) (P08709 61-212 limits assumed): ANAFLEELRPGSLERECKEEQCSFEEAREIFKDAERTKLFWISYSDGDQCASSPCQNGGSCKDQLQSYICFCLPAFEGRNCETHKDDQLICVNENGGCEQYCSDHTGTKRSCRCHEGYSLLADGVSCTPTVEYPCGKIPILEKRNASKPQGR
Sequence of Coagulation factor VII (Homo sapiens) (P08709 213-466 limits assumed): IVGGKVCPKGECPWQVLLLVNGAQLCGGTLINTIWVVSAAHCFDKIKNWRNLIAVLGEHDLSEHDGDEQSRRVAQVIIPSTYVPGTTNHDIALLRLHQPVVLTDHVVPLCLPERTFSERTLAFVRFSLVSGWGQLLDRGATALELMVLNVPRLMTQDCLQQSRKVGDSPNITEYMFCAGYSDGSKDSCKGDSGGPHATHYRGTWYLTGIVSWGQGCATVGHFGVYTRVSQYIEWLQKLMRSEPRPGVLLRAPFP

[48] = target: Cathepsin D (Homo sapiens) (UniProt P07339); experiment: Inhibition of human cathepsin D at 10 uM
Sequence of Cathepsin D (Homo sapiens) (P07339 65-162 limits assumed): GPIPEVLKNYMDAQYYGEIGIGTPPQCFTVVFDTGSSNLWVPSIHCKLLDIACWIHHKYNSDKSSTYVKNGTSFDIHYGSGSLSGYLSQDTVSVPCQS
Sequence of Cathepsin D (Homo sapiens) (P07339 169-412 limits assumed): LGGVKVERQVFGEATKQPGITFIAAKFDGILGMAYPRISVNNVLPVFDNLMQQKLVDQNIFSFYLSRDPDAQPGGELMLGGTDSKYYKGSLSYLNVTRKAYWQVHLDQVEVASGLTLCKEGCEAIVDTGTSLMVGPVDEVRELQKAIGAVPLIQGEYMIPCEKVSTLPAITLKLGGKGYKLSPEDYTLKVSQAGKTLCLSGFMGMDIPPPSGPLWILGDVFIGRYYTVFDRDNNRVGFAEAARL

[49] = target: Protease (Human immunodeficiency virus 1) (UniProt Q9YQ12); experiment: Inhibition of HIV1 protease at 10 uM
[50] = target: Cathepsin S (Homo sapiens) (UniProt P25774); experiment: Inhibition of human cathepsin S at 10 uM
Sequence of Cathepsin S (Homo sapiens) (P25774 115-331 limits assumed): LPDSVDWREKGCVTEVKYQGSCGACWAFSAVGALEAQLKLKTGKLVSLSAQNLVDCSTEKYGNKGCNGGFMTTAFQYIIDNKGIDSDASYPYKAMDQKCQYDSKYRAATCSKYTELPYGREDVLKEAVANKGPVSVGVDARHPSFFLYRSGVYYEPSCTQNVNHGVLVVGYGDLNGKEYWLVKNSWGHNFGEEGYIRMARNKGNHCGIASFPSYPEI

## CC(C)C[C@H](NC(=O)[C@@H](NC(=O)c1cnc(-c2ccccc2)cn1)[C@@H](C)O)B(O)O
[1]
  IC50: 1.8 nM
[2]
  EC50: 21 nM
[3]
  IC50: 270 nM
A2780
  IC50: 8.2 nM

## CC(C)C[C@H](NC(=O)[C@@H](NC(=O)c1ncccc1-c1ccccc1)[C@@H](C)O)B(O)O
[1]
  IC50: 8.8 nM
[2]
  EC50: 13000 nM
[3]
  IC50: 460 nM

## CC(C)C[C@H](NC(=O)[C@@H](NC(=O)c1cnccn1)[C@@H](C)O)B(O)O
[1]
  IC50: 42 nM
[2]
  EC50: 1350 nM

## CC(C)C[C@H](NC(=O)[C@@H](NC(=O)c1ccc(-c2ccccc2)cc1)[C@@H](C)O)B(O)O
[1]
  IC50: 0.9 nM
[2]
  EC50: 21 nM
[3]
  IC50: 600 nM
A2780
  IC50: 4.9 nM

## CC(C)C[C@H](NC(=O)[C@@H](NC(=O)c1ccc2ccccc2n1)[C@@H](C)O)B(O)O
[1]
  IC50: 6.8 nM
[2]
  EC50: 32 nM
[3]
  IC50: 1300 nM
A2780
  IC50: 20.9 nM

## CC(C)C[C@H](NC(=O)[C@H](Cc1ccccc1)NC(=O)c1cnccn1)B(O)O [BORTEZOMIB]
[4]
  AUC(0-inf): 927 ng·h/mL
[5]
  inhibition: 5%
[6]
  inhibition: 27%
[7]
  IC50: 1220 nM
Homo sapiens [8]
  inhibition: 0%
[9]
  half-life: 21 min
Renin (Homo sapiens)
  inhibition: -1%
[10]
  fraction unbound: 0.069
Sus scrofa [11]
  inhibition: 8%
[12]
  inhibition: -6%
[13]
  inhibition: 2%
[1]
  IC50: 3.8 nM
[14]
  inhibition: 6%
[15]
  inhibition: 27%
Caspase-7 (Homo sapiens)
  inhibition: 1%
[16]
  inhibition: 6%
[2]
  EC50: 21 nM
Sus scrofa [17]
  inhibition: -1%
Caspase-2 (Homo sapiens)
  inhibition: 1%
Homo sapiens [18]
  inhibition: 86%
Caspase-1 (Homo sapiens)
  inhibition: 0%
[19]
  inhibition: -1%
[20]
  inhibition: 2%
[3]
  IC50: 500 nM
Cathepsin G
  IC50: 520 nM
[21]
  inhibition: 1%
[22]
  AUC(0-inf): 499 ng·h/mL
[23]
  half-life: 70 h
[24]
  inhibition: 9%
[25]
  Vd: 102 L/kg
[26]
  inhibition: 3%
Trypsin (Homo sapiens)
  inhibition: -1%
[27]
  inhibition: 96%
[28]
  half-life: 37 min
[29]
  inhibition: 8%
[30]
  fraction unbound: 0.049
Mus musculus
  Activity: inactive
[31]
  fraction unbound: 0.058
[32]
  half-life: > 40 min
[33]
  inhibition: 50%
[34]
  inhibition: -3%
[35]
  clearance: 14.3 mL/min/kg
Chymase (Homo sapiens)
  inhibition: 95%
[36]
  inhibition: -1%
[37]
  half-life: 98 h
Chymase
  IC50: 1190 nM
[38]
  inhibition: -7%
[39]
  inhibition: 26%
[40]
  bioavailability: 11%
Caspase-9 (Homo sapiens)
  inhibition: 0%
Caspase-8 (Homo sapiens)
  inhibition: -4%
[41]
  half-life: 16 min
[42]
  inhibition: 9%
[43]
  inhibition: 0%
Caspase-3 (Homo sapiens)
  inhibition: 2%
[44]
  inhibition: 4%
A2780
  IC50: 1.7 nM
[45]
  inhibition: 1%
[46]
  inhibition: 22%
[47]
  inhibition: 4%
[48]
  inhibition: -1%
[49]
  inhibition: -2%
[50]
  inhibition: 48%

## CC(C)C[C@H](NC(=O)[C@@H](NC(=O)c1cncc(-c2ccccc2)n1)[C@@H](C)O)B(O)O
[1]
  IC50: 2.3 nM
[2]
  EC50: 27 nM
[3]
  IC50: 280 nM
A2780
  IC50: 9.8 nM

## CC(C)C[C@H](NC(=O)[C@@H](NC(=O)c1ccc2ccccc2c1)[C@@H](C)O)B(O)O
[1]
  IC50: 1.6 nM
[2]
  EC50: 27 nM
[3]
  IC50: 500 nM
A2780
  IC50: 5.3 nM

## CC(C)C[C@H](NC(=O)[C@@H](NC(=O)c1cccc(-c2ccccc2)c1)[C@@H](C)O)B(O)O
[1]
  IC50: 0.8 nM
[2]
  EC50: 16.9 nM
[3]
  IC50: 900 nM
A2780
  IC50: 4.8 nM

## CC(C)C[C@H](NC(=O)[C@@H](NC(=O)c1cc(-c2ccccc2)ccn1)[C@@H](C)O)B(O)O
[1]
  IC50: 2 nM
[2]
  EC50: 18.6 nM
[3]
  IC50: 290 nM
A2780
  IC50: 5.1 nM

## CC(C)C[C@H](NC(=O)[C@@H](NC(=O)c1csc(-c2ccccc2)n1)[C@@H](C)O)B(O)O
[1]
  IC50: 4.6 nM
[2]
  EC50: 16 nM
[3]
  IC50: 590 nM
A2780
  IC50: 28 nM
